In ChEMBL document CHEMBL1145764, “Nonbenzamidine isoxazoline derivatives as factor Xa inhibitors” (Bioorg Med Chem Lett, 2003):

Assays:
Prothrombin = Prothrombin (Homo sapiens, UniProt P00734); assay: Inhibitory activity against thrombin using human purified enzyme
Summary of the method: (§1)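 Human purified enzyme in 0.1 M sodium phosphate buffer with 0.2 M NaCl and 0.5% polyethylene glycol 6000, pH 7.0. Inhibitor tested at eight half-log concentrations from 10 down to 0.00316. Plates read at 405 nm for 30 min. Rates compared with no-inhibitor controls to give % activity, converted to Ki using substrate concentration and Km. Duplicate runs with common internal standards.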

Coagulation factor X [1] = target: Coagulation factor X (Homo sapiens, UniProt P00742); assay: Inhibitory activity against factor Xa using human purified enzyme.; summary of the method: as §1
Sequence of Coagulation factor X (Homo sapiens, UniProt P00742) (P00742 41-179 limits assumed): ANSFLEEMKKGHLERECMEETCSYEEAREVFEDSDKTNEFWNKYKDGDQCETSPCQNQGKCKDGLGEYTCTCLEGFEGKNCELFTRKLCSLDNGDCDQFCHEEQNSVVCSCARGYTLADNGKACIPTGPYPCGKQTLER
Sequence of Coagulation factor X (Homo sapiens, UniProt P00742) (P00742 235-488 limits assumed): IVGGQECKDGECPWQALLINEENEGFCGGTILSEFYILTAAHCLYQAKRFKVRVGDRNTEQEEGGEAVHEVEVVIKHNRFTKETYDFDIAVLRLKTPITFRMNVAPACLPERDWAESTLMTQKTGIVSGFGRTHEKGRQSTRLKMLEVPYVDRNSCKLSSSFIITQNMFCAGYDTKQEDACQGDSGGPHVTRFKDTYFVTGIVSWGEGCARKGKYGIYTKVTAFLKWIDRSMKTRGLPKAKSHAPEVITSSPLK

Serine protease 1 = Serine protease 1 (Homo sapiens, UniProt P07477); assay: Inhibitory activity against trypsin using human purified enzyme; summary of the method: as §1
Sequence of Serine protease 1 (P07477 whole entry): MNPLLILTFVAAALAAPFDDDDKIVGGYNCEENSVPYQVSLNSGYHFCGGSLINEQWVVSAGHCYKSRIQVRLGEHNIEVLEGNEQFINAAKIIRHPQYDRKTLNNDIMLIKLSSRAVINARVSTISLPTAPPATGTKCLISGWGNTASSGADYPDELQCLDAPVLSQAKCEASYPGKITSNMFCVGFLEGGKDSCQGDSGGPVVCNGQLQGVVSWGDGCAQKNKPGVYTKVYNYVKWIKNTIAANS

[2] = Pharmacokinetic profile in terms of half life was determined at a dose of 5 mg/kg administered intravenously in dog; type: ADME, organism-based, Canis lupus familiaris; design: dose 5 mg/kg, route intravenous; conditions: in vivo, iv
Oryctolagus cuniculus [3] = organism: Oryctolagus cuniculus; assay: (§2) Inhibitory concentration required for antithrombotic efficacy in rabbit arterio-venous shunt model; type: functional
[4] = Pharmacokinetic profile in terms of clearance was determined at a dose of 5 mg/kg administered intravenously in dog; type: ADME, organism-based, Canis lupus familiaris; design: dose 5 mg/kg, route intravenous; conditions: in vivo, iv
Coagulation factor X [5] = target: T1, Coagulation factor X (Oryctolagus cuniculus, UniProt O19045); assay: Inhibitory activity against Rabbit factor Xa was determined
T1 sequence (O19045 whole entry): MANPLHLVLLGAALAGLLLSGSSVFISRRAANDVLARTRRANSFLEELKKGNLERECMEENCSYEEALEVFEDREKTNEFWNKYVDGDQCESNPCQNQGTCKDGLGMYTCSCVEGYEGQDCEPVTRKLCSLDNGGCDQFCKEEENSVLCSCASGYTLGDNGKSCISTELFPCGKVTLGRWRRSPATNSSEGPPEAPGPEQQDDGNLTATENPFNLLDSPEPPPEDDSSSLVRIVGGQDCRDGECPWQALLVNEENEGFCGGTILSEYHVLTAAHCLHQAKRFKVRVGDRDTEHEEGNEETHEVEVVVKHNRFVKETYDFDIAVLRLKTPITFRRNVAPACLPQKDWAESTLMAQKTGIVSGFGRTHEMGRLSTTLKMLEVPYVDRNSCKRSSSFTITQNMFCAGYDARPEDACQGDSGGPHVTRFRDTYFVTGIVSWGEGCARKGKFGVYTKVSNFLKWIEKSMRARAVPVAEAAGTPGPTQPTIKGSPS

[6] = Pharmacokinetic profile in terms of half life was determined at a dose of 0.5 mg/kg administered intravenously in dog; type: ADME, organism-based, Canis lupus familiaris; design: dose 0.5 mg/kg, route intravenous; conditions: in vivo, iv
Oryctolagus cuniculus [7] = organism: Oryctolagus cuniculus; assay: as §2; type: functional, organism-based
[8] = Pharmacokinetic profile in terms of clearance was determined at a dose of 0.5 mg/kg administered intravenously in dog; type: ADME, organism-based, Canis lupus familiaris; design: dose 0.5 mg/kg, route intravenous; conditions: in vivo, iv

COc1ccc(C2=NOC(CNS(C)(=O)=O)(C(=O)Nc3ccc(-c4ccccc4S(N)(=O)=O)cn3)C2)cc1 (centres undefined)
Ki (Prothrombin): > 6.3 µM
Ki (Coagulation factor X [1]): 0.01 µM
Ki (Serine protease 1): > 4.2 µM

N=C(N)c1cccc(C2=NOC(Cn3cnnn3)(C(=O)Nc3ccc(-c4ccccc4S(N)(=O)=O)cn3)C2)c1 (centres undefined)
half-life [2]: 1.1 h
ID50 (Oryctolagus cuniculus [3]): 0.032 µM/h/kg
clearance [4]: 1.32 L/h/kg
Ki (Coagulation factor X [5]): 0.00011 µM

CC1(C(=O)Nc2ccc(-c3ccccc3S(N)(=O)=O)cc2)CC(c2ccc(Cl)c(N)c2)=NO1 (centres undefined)
Ki (Coagulation factor X [1]): 0.13 µM

CC1(C(=O)Nc2ccc(-c3ccccc3S(N)(=O)=O)cc2)CC(c2cccc(C(=N)N)c2)=NO1 (centres undefined)
Ki (Coagulation factor X [1]): 0.0072 µM

CS(=O)(=O)NCC1(C(=O)Nc2ccc(-c3ccccc3S(N)(=O)=O)cn2)CC(c2ccc3onc(N)c3c2)=NO1 (centres undefined)
Ki (Prothrombin): 5.2 µM
Ki (Coagulation factor X [1]): 0.0046 µM
Ki (Serine protease 1): > 5.2 µM

Nc1cc(C2=NOC(Cn3cccn3)(C(=O)Nc3ccc(-c4ccccc4S(N)(=O)=O)cn3)C2)ccc1Cl (racemic)
Ki (Prothrombin): > 21 µM
Ki (Coagulation factor X [1]): 0.014 µM
Ki (Serine protease 1): > 1.6 µM

NC(=O)NCC1(C(=O)Nc2ccc(-c3ccccc3S(N)(=O)=O)cn2)CC(c2ccc(Cl)c(N)c2)=NO1 (racemic)
Ki (Prothrombin): 9.3 µM
Ki (Coagulation factor X [1]): 0.0025 µM
Ki (Serine protease 1): > 1.6 µM

CC(=O)NCC1(C(=O)Nc2ccc(-c3ccccc3S(N)(=O)=O)cn2)CC(c2ccc(Cl)c(N)c2)=NO1 (racemic)
Ki (Prothrombin): > 21 µM
Ki (Coagulation factor X [1]): 0.011 µM
Ki (Serine protease 1): > 1.6 µM

Nc1cc(C2=NOC(Cn3cnnn3)(C(=O)Nc3ccc(-c4ccccc4S(N)(=O)=O)cn3)C2)ccc1Cl (racemic)
Ki (Prothrombin): > 21 µM
Ki (Coagulation factor X [1]): 0.01 µM
Ki (Serine protease 1): > 1.6 µM

Nc1cc(C2=NOC(CNS(=O)(=O)Cc3ccccc3)(C(=O)Nc3ccc(-c4ccccc4S(N)(=O)=O)cn3)C2)ccc1Cl (racemic)
Ki (Prothrombin): 6.2 µM
Ki (Coagulation factor X [1]): 0.0022 µM
Ki (Serine protease 1): > 4.2 µM

Nc1cc(C2=NOC(CNS(=O)(=O)c3ccccc3)(C(=O)Nc3ccc(-c4ccccc4S(N)(=O)=O)cn3)C2)ccc1Cl (racemic)
Ki (Prothrombin): > 21 µM
Ki (Coagulation factor X [1]): 0.0017 µM
Ki (Serine protease 1): > 8 µM

Nc1cc(C2=NOC(CNS(=O)(=O)CC(F)(F)F)(C(=O)Nc3ccc(-c4ccccc4S(N)(=O)=O)cn3)C2)ccc1Cl (racemic)
Ki (Prothrombin): 6.6 µM
Ki (Coagulation factor X [1]): 0.0033 µM
Ki (Serine protease 1): > 8 µM

Nc1cc(C2=NOC(CNS(=O)(=O)c3ccsc3)(C(=O)Nc3ccc(-c4ccccc4S(N)(=O)=O)cn3)C2)ccc1Cl (racemic)
Ki (Prothrombin): > 21 µM
Ki (Coagulation factor X [1]): 0.0012 µM
Ki (Serine protease 1): > 8 µM

CS(=O)(=O)NCC1(C(=O)Nc2ccc(-c3ccccc3S(N)(=O)=O)cn2)CC(c2ccc(Cl)c(N)c2)=NO1 (racemic)
Ki (Prothrombin): 1.3 µM
Ki (Coagulation factor X [1]): 0.0019 µM
Ki (Serine protease 1): > 8 µM

Nc1cc(C2=NOC(Cn3cncn3)(C(=O)Nc3ccc(-c4ccccc4S(N)(=O)=O)cn3)C2)ccc1Cl (racemic)
Ki (Prothrombin): > 21 µM
Ki (Coagulation factor X [1]): 0.034 µM
Ki (Serine protease 1): > 4.2 µM

Nc1cc(C2=NOC(CNS(N)(=O)=O)(C(=O)Nc3ccc(-c4ccccc4S(N)(=O)=O)cn3)C2)ccc1Cl (racemic)
Ki (Prothrombin): 5.9 µM
Ki (Coagulation factor X [1]): 0.0055 µM
Ki (Serine protease 1): > 8 µM

Nc1cc(C2=NOC(CNS(=O)(=O)c3cccnc3)(C(=O)Nc3ccc(-c4ccccc4S(N)(=O)=O)cn3)C2)ccc1Cl (racemic)
Ki (Prothrombin): 17 µM
Ki (Coagulation factor X [1]): 0.003 µM
Ki (Serine protease 1): > 8 µM

Nc1cc(C2=NOC(CNC=O)(C(=O)Nc3ccc(-c4ccccc4S(N)(=O)=O)cn3)C2)ccc1Cl (racemic)
Ki (Prothrombin): 14 µM
Ki (Coagulation factor X [1]): 0.015 µM
Ki (Serine protease 1): > 8 µM

CCCS(=O)(=O)NCC1(C(=O)Nc2ccc(-c3ccccc3S(N)(=O)=O)cn2)CC(c2ccc(Cl)c(N)c2)=NO1 (racemic)
Ki (Prothrombin): 18 µM
Ki (Coagulation factor X [1]): 0.0037 µM
Ki (Serine protease 1): > 8 µM

CCNC(=O)NCC1(C(=O)Nc2ccc(-c3ccccc3S(N)(=O)=O)cn2)CC(c2ccc(Cl)c(N)c2)=NO1 (racemic)
Ki (Prothrombin): > 6.3 µM
Ki (Coagulation factor X [1]): 0.069 µM
Ki (Serine protease 1): > 4.2 µM

Nc1cc(C2=NOC(Cn3cccn3)(C(=O)Nc3ccc(-c4ccccc4S(N)(=O)=O)cn3)C2)ccc1Cl (single isomer, unassigned; (+))
Ki (Prothrombin): > 21 µM
Ki (Coagulation factor X [1]): 1.1 µM
Ki (Serine protease 1): > 1.6 µM

NC(=O)NCC1(C(=O)Nc2ccc(-c3ccccc3S(N)(=O)=O)cn2)CC(c2ccc(Cl)c(N)c2)=NO1 (single isomer, unassigned; (+))
Ki (Prothrombin): > 21 µM
Ki (Coagulation factor X [1]): 0.069 µM
Ki (Serine protease 1): > 6 µM

Nc1cc(C2=NOC(Cn3cnnn3)(C(=O)Nc3ccc(-c4ccccc4S(N)(=O)=O)cn3)C2)ccc1Cl (single isomer, unassigned; (+))
Ki (Prothrombin): > 21 µM
Ki (Coagulation factor X [1]): 0.32 µM
Ki (Serine protease 1): > 1.6 µM

CS(=O)(=O)NCC1(C(=O)Nc2ccc(-c3ccccc3S(N)(=O)=O)cn2)CC(c2ccc(Cl)c(N)c2)=NO1 (single isomer, unassigned; (+))
Ki (Prothrombin): > 21 µM
Ki (Coagulation factor X [1]): 0.24 µM
Ki (Serine protease 1): > 4.2 µM

Nc1cc(C2=NOC(Cn3cccn3)(C(=O)Nc3ccc(-c4ccccc4S(N)(=O)=O)cn3)C2)ccc1Cl (single isomer, unassigned; (-))
Ki (Prothrombin): > 21 µM
Ki (Coagulation factor X [1]): 0.015 µM
Ki (Serine protease 1): > 1.6 µM

NC(=O)NCC1(C(=O)Nc2ccc(-c3ccccc3S(N)(=O)=O)cn2)CC(c2ccc(Cl)c(N)c2)=NO1 (single isomer, unassigned; (-))
half-life [6]: 2.32 h
Ki (Prothrombin): 0.8 µM
Ki (Coagulation factor X [1]): 0.0025 µM
ID50 (Oryctolagus cuniculus [7]): 5.5 µmol/kg/h
Ki (Coagulation factor X [5]): 0.0047 µM
clearance [8]: 0.43 L/h/kg
Ki (Serine protease 1): > 1.6 µM

CS(=O)(=O)NCC1(C(=O)Nc2ccc(-c3ccccc3S(N)(=O)=O)cn2)CC(c2ccc(Cl)c(N)c2)=NO1 (stereo in doubt)
half-life [6]: 7.25 h
Ki (Prothrombin): 0.8 µM
ID50 (Oryctolagus cuniculus [3]): 8 µM/h/kg
Ki (Coagulation factor X [1]): 0.0015 µM
Ki (Coagulation factor X [5]): 0.0023 µM
clearance [8]: 0.53 L/h/kg
Ki (Serine protease 1): > 8 µM

Nc1cc(C2=NOC(Cn3cnnn3)(C(=O)Nc3ccc(-c4ccccc4S(N)(=O)=O)cn3)C2)ccc1Cl (stereo in doubt; 20 (-))
Ki (Prothrombin): 19 µM
Ki (Coagulation factor X [1]): 0.0071 µM
Ki (Serine protease 1): > 1.6 µM
